The text below walks through data of ChEMBL document CHEMBL1811760, “Structure-activity relationships of C-17-substituted estratriene-3-O-sulfamates as anticancer agents” (J Med Chem, 2011).

The source made the active and inactive calls. The rule behind the calls is not given here.

Assay [1] relates to MCF7. The assay can be described thus: Antiproliferative activity against estrogen-positive human MCF7 cells. Type of assay: functional.
Assay [2] relates to DU-145. The assay can be described thus: Antiproliferative activity against human DU145 cells after 96 hrs by WST1 assay. The conditions noted are these: DU-145, 96 h. Type of assay: functional. The procedure, abridged: (§1)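 Cells were grown in RPMI-1640 with 10% FBS at 37 °C in 5% CO2, then seeded at 5000 cells/well. They were exposed to compound at 10^-9–10^-4 M or vehicle for 96 h. Live cells were read by WST-1 and expressed as percent of mean control, from which GI50 was calculated. Runs were done in triplicate.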

The test system of assay [3] is MDA-MB-231. Kind of assay: Antiproliferative activity against estrogen-negative human MDA-MB-231 cells after 96 hrs by WST1 assay. Particulars: MDA-MB-231, 96 h. It is filed as functional. An outline of the steps:
as §1
A general note: Formazan colour is commonly taken as a measure of viable cells.

The test system of assay [4] is HOP-62. The assay can be described thus: Growth inhibition of human HOP62 cells. It is filed as functional.
Assay [5] deals with HCT-116. The assay can be described thus: Growth inhibition of human HCT116 cells. It is filed as functional.
For assay [6], the system named is SF-539. Kind of assay: Growth inhibition of human SF539 cells. Type of assay: functional.
The test system of assay [7] is UACC-62. The assay can be described thus: Growth inhibition of human UACC62 cells. Type of assay: functional.
Assay [8] has as its system OVCAR-3. The assay can be described thus: Growth inhibition of human OVCAR3 cells. It is filed as functional.
Assay [9] deals with SN12C. The assay can be described thus: Growth inhibition of human SN12C cells. It is filed as functional.
The nature of assay [10]: Growth inhibition of human NCI60 cells. It is filed as functional.
The subject of assay [11] is Mus musculus. The assay can be described thus: Antiangiogenic activity in Matrigel plug implanted C57BL/6J mouse assessed as inhibition of bFGF-induced angiogenesis at 10 mg/kg, po administered 24 hrs after implantation for 4 days measured by FITC-conjugated dextran staining based fluorimetry. It is filed as functional, organism-based. Further details: dose 10 mg/kg. An outline of the steps:
(§2)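 Female C57BL/6J mice (6–8 weeks) were injected subcutaneously in the flanks with 0.5 mL ice-cold Matrigel plus 500 ng bFGF. Oral dosing in vehicle (10% THF, 90% PG) ran daily for 4 days, starting 24 h after Matrigel. Groups had five mice. FITC-dextran (0.1 mL of 0.25 mg/mL) was given iv and mice killed 20 min later. Plugs were digested in Dispase 16 h at 37 °C, and supernatant fluorescence read at ex 480/em 520 nm against a FITC-dextran standard curve.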

Assay [12] deals with Mus musculus. The assay can be described thus: Antiangiogenic activity in Matrigel plug implanted C57BL/6J mouse assessed as inhibition of bFGF-induced angiogenesis at 20 mg/kg, po administered 24 hrs after implantation for 4 days measured by FITC-conjugated dextran staining based fluorimetry. On the set-up: dose 20 mg/kg. Type of assay: functional, organism-based. An outline of the steps: as §2

Broadly, the GI50 is the concentration giving 50% growth inhibition. High values mean lower sensitivity of the cells, low ones greater sensitivity of the cells. In assay [1], `CCc1cc2c(cc1O)CC[C@@H]1[C@@H]2CC[C@]2(C)/C(=C/CO)CC[C@@H]12` showed a GI50 of 770 nM.

On to `COc1cc2c(cc1OS(N)(=O)=O)CC[C@@H]1[C@@H]2CC[C@]2(C)[C@@H](CC(C)=O)CC[C@@H]12`, for which the GI50 is 89 nM in [2]; 68 nM in [3]; under 5 nM in assay [1]; under 10 nM in assay [4]; under 10 nM in assay [5]; under 10 nM in [6]. Moreover, the GI50 was under 10 nM in [7], under 10 nM in [8], under 10 nM in assay [9] and 21 nM in assay [10]. For the same molecule, the outcome in assay [11] and in assay [12] was Active.

As to `COc1cc2c(cc1OS(N)(=O)=O)CC[C@@H]1[C@@H]2CC[C@]2(C)[C@@H](C(C)=O)CC[C@@H]12`, the 50% growth inhibitory concentration (GI50) in assay [2] amounted to 46 nM; in assay [3], 48 nM.

For the molecule `CCc1cc2c(cc1O)CC[C@@H]1[C@@H]2CC[C@]2(C)[C@@H](CC(C)=O)CC[C@@H]12`, the GI50 in assay [2] was 18900 nM; in assay [1], 5790 nM.

Take `CCc1cc2c(cc1OS(N)(=O)=O)CC[C@@H]1[C@@H]2CC[C@]2(C)[C@@H](CCOC)CC[C@@H]12`: the GI50 was found to be 3400 nM in assay [2]; 4900 nM in assay [4]; 2700 nM in assay [5]; 5010 nM in assay [6]; 2340 nM in assay [7]; 4070 nM in assay [8]. Also, the concentration for 50% growth inhibition (GI50) in [9] was 4680 nM; in assay [10], 4570 nM.

`CCOC(=O)C[C@H]1CC[C@H]2[C@@H]3CCc4cc(OS(N)(=O)=O)c(CC)cc4[C@H]3CC[C@]12C`: the 50% growth inhibitory concentration (GI50) is 4190 nM in assay [1]; 590 nM in [4]; 350 nM in assay [5]; 220 nM in [6]; 450 nM in assay [7]; 220 nM in [8]. Also, the figures for the GI50 in assay [9] and in assay [10] were 630 nM and 520 nM, respectively.

For `CCc1cc2c(cc1OS(N)(=O)=O)CC[C@@H]1[C@@H]2CC[C@]2(C)/C(=C/CO)CC[C@@H]12`, the 50% growth inhibitory concentration (GI50) in assay [1] turned out to be 10000 nM; in assay [4] it was 420 nM; in assay [5], 270 nM; in [6], 220 nM; in assay [7], 470 nM; in assay [8], 230 nM. The concentration for 50% growth inhibition (GI50) in [9] stood at 580 nM; in assay [10], 490 nM.

Consider `CCc1cc2c(cc1O)CC[C@@H]1[C@@H]2CC[C@]2(C)[C@@H](COC)CC[C@@H]12`, for which the 50% growth inhibitory concentration (GI50) in [2] came to 25300 nM; in [3], 9200 nM.

On to `CCOC(=O)/C=C1\CC[C@H]2[C@@H]3CCc4cc(OS(N)(=O)=O)c(CC)cc4[C@H]3CC[C@]12C`, for which the GI50 in assay [1] was determined as 1850 nM.

Turning to `CCc1cc2c(cc1OS(N)(=O)=O)CC[C@@H]1[C@@H]2CC[C@]2(C)[C@@H](CC(C)=O)CC[C@@H]12`, the 50% growth inhibitory concentration (GI50) in [2] worked out at 160 nM; in assay [3], 180 nM; in assay [1], 320 nM.

`COc1cc2c(cc1OS(N)(=O)=O)CC[C@@H]1[C@@H]2CC[C@]2(C)[C@@H](CC(C)O)CC[C@@H]12` (some centres not stated): the GI50 was 140 nM in [2]; 140 nM in assay [3]; 48 nM in [4]; 25 nM in assay [5]; 23 nM in [6]; under 10 nM in assay [7]. Further, the 50% growth inhibitory concentration (GI50) in assay [8] was under 10 nM; in assay [9], 52 nM; in assay [10], 28 nM.

Take `CCc1cc2c(cc1O)CC[C@@H]1[C@@H]2CC[C@]2(C)[C@@H](CCO)CC[C@@H]12`: the 50% growth inhibitory concentration (GI50) in assay [1] was determined as 2520 nM. This lies in the single-digit micromolar range.

With `COc1cc2c(cc1OS(N)(=O)=O)CC[C@@H]1[C@@H]2CC[C@]2(C)[C@@H](C/C(C)=N\O)CC[C@@H]12`, the concentration for 50% growth inhibition (GI50) stood at 2090 nM in assay [2] and 2350 nM in assay [3].

On to `CCc1cc2c(cc1OS(N)(=O)=O)CC[C@@H]1[C@@H]2CC[C@]2(C)[C@@H](CCF)CC[C@@H]12`, for which the GI50 was found to be 780 nM in [2]; 3720 nM in assay [4]; 3390 nM in assay [5]; 5250 nM in assay [6]; 3890 nM in [7]; 22900 nM in assay [8]. For the same molecule, the results for the concentration for 50% growth inhibition (GI50) in [9] and in [10] were 7590 nM and 6310 nM, respectively.

In [2], `CCc1cc2c(cc1O)CC[C@@H]1[C@@H]2CC[C@]2(C)[C@@H](CCF)CC[C@@H]12` displayed a GI50 of 3400 nM.

On to `CCc1cc2c(cc1OS(N)(=O)=O)CC[C@@H]1[C@@H]2CC[C@]2(C)[C@@H](CCO)CC[C@@H]12`, for which the 50% growth inhibitory concentration (GI50) in assay [1] is under 500 nM; in assay [4], 250 nM; in [5], 270 nM; in [6], 350 nM; in assay [7] it was 2890 nM; in assay [8] it was 11500 nM. Moreover, the results for the GI50 in assay [9] and in [10] were 2450 nM and 1730 nM, respectively.

On to `CCc1cc2c(cc1O)CC[C@@H]1[C@@H]2CC[C@]2(C)[C@@H](CC(F)F)CC[C@@H]12`, for which, in assay [2], the concentration for 50% growth inhibition (GI50) was found to be 60000 nM.

With `CCc1cc2c(cc1OS(N)(=O)=O)CC[C@@H]1[C@@H]2CC[C@]2(C)[C@@H](COC)CC[C@@H]12`, the concentration for 50% growth inhibition (GI50) was 330 nM in [2]; 530 nM in [3]; 45 nM in [4]; 22 nM in assay [5]; under 10 nM in assay [6]; under 10 nM in assay [8]. Also, the GI50 came out at 72 nM in assay [9] and 42 nM in assay [10].

Take `CCc1cc2c(cc1OS(N)(=O)=O)CC[C@@H]1[C@@H]2CC[C@]2(C)[C@@H](CC(F)F)CC[C@@H]12`: the GI50 turned out to be 1810 nM in assay [2]; 3890 nM in [4]; 2820 nM in assay [5]; 1950 nM in assay [6]; 4900 nM in [7]; 3470 nM in assay [8]. The concentration for 50% growth inhibition (GI50) was 5370 nM in assay [9] and 3090 nM in assay [10].

`CCOC(=O)C[C@H]1CC[C@H]2[C@@H]3CCc4cc(O)c(CC)cc4[C@H]3CC[C@]12C` displayed a 50% growth inhibitory concentration (GI50) in [1] of 26400 nM. This counts as double-digit micromolar.

Turning to `COc1cc2c(cc1O)CC[C@@H]1[C@@H]2CC[C@]2(C)[C@@H](C(C)=O)CC[C@@H]12`, the concentration for 50% growth inhibition (GI50) in assay [2] stood at 300 nM; in [3], 390 nM.

Consider `CCc1cc2c(cc1O)CC[C@@H]1[C@@H]2CC[C@]2(C)/C(=C/COC)CC[C@@H]12`, for which the concentration for 50% growth inhibition (GI50) in assay [1] is over 10000 nM.

Turning to `CCc1cc2c(cc1OS(N)(=O)=O)CC[C@@H]1[C@@H]2CC[C@]2(C)[C@@H](COS(N)(=O)=O)CC[C@@H]12`, the GI50 in assay [2] is 290 nM; in assay [3] it was 430 nM; in [4], 61 nM; in [5], 38 nM; in assay [6], 56 nM; in assay [7], 22 nM. In addition, the results for the 50% growth inhibitory concentration (GI50) in assay [8], in assay [9] and in assay [10] were 19 nM, 309 nM and 85 nM, respectively.

In the case of `CCc1cc2c(cc1O)CC[C@@H]1[C@@H]2CC[C@]2(C)[C@@H](CC#N)CC[C@@H]12`, the 50% growth inhibitory concentration (GI50) in assay [1] is over 100000 nM.

The molecule `CCc1cc2c(cc1OS(N)(=O)=O)CC[C@@H]1[C@@H]2CC[C@]2(C)[C@@H](CCOS(N)(=O)=O)CC[C@@H]12` yielded a GI50 in assay [1] of 5640 nM.

In [1], `CCOC(=O)/C=C1\CC[C@H]2[C@@H]3CCc4cc(O)c(CC)cc4[C@H]3CC[C@]12C` gave a GI50 of 30600 nM.

In the case of `COc1cc2c(cc1O)CC[C@@H]1[C@@H]2CC[C@]2(C)[C@@H](CC(C)=O)CC[C@@H]12`, halving of growth in assay [2] (GI50) required 2400 nM.

In the case of `CCc1cc2c(cc1O)CC[C@@H]1[C@@H]2CC[C@]2(C)[C@@H](CO)CC[C@@H]12`, the 50% growth inhibitory concentration (GI50) amounted to 10100 nM in assay [2] and 6300 nM in [3].

`CCc1cc2c(cc1O)CC[C@@H]1[C@@H]2CC[C@]2(C)/C(=C\CO)CC[C@@H]12`: the 50% growth inhibitory concentration (GI50) in [1] is 670 nM.

In turn, `CCc1cc2c(cc1O)CC[C@@H]1[C@@H]2CC[C@]2(C)[C@@H](C(C)=O)CC[C@@H]12` came in with a concentration for 50% growth inhibition (GI50) in [2] of 2000 nM.

Consider `CCc1cc2c(cc1OS(N)(=O)=O)CC[C@@H]1[C@@H]2CC[C@]2(C)[C@@H](OS(N)(=O)=O)CC[C@@H]12`, for which the concentration for 50% growth inhibition (GI50) in [4] is under 10 nM; in assay [6] it was under 10 nM; in [7], under 10 nM; in assay [8], under 10 nM; in assay [9] it was 28 nM; in [10], 18 nM.

As to `CCc1cc2c(cc1O)CC[C@@H]1[C@@H]2CC[C@]2(C)[C@@H](CCOC)CC[C@@H]12`, in assay [1], the GI50 worked out at 24800 nM.

`CCOC(=O)/C=C1/CC[C@H]2[C@@H]3CCc4cc(O)c(CC)cc4[C@H]3CC[C@]12C` gave a GI50 in [1] of 31100 nM.
